In test [1] the target is T1, Nitric oxide synthase, inducible (Homo sapiens, UniProt P35228). Put plainly: Inhibition of human iNOS expressed in human HEK293 cells assessed as nitrite accumulation at 100 uM after 18 hrs by 2,3-diaminonapthalene assay. Type of test: cell-based. An outline of the steps:
(§1)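 Transiently transfected cells plated at 5e5 cells/ml; compounds added immediately by pin transfer. Incubated 18 h for nitrite accumulation. Fluorescence (ex 360/em 425 nm) read after raising pH with NaOH (0.12 N final). Values are mean of three experiments with SD. At 100 µM, <50% inhibition is reported as >100.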

Test [2] has as its target T2, Nitric oxide synthase 1 (Homo sapiens, UniProt P29475). Kind of test: Inhibition of human nNOS expressed in HEK293 cells assessed as inhibition ionomycin-induced nitric oxide production at 100 uM incubated for 24 hrs measured after 18 hrs of ionomycin challenge by 2,3-diaminonaphthalene assay. Format: cell-based. An outline of the steps: (§2)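 Transiently transfected cells plated at 5e5 cells/ml; compounds added immediately by pin transfer. Incubated 24 h with compound, then activated by ionophore (0.8 µM final). Fluorescence (ex 360/em 425 nm) read after raising pH with NaOH (0.12 N final). Values are mean of three experiments with SD. At 100 µM, <50% inhibition is reported as >100.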

For test [3], the target named is T3, Nitric oxide synthase 3 (Homo sapiens) (UniProt P29474).
T3 sequence (whole entry): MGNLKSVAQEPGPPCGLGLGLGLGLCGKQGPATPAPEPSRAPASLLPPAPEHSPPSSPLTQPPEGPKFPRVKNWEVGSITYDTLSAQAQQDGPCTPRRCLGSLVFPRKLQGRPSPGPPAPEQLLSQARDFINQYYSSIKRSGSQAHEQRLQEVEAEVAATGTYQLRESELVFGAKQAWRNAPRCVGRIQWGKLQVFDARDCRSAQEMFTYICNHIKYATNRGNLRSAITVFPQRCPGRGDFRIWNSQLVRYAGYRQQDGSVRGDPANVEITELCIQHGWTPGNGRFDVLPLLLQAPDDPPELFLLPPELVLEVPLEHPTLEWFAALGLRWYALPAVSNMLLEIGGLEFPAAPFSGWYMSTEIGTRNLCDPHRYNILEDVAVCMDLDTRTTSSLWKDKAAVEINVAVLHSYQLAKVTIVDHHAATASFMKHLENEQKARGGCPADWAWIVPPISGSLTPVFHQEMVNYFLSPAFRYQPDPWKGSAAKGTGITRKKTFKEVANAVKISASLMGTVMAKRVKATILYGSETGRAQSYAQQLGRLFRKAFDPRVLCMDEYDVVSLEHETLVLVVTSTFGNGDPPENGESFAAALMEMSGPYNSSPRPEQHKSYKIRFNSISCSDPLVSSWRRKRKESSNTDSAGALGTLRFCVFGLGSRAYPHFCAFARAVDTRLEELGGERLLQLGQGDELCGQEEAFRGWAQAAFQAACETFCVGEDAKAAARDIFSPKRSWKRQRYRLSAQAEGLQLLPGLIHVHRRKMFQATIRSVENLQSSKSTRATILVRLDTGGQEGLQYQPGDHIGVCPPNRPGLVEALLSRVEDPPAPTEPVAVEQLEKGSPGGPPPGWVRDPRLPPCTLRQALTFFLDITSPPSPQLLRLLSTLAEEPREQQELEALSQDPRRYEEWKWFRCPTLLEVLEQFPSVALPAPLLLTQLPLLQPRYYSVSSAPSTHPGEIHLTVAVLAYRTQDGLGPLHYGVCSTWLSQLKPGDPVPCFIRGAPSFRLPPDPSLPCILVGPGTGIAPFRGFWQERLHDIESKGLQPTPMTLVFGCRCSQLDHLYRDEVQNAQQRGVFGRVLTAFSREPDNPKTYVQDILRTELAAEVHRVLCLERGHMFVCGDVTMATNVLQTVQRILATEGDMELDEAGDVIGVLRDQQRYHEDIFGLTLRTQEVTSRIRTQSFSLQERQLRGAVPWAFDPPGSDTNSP
Put plainly: Inhibition of human eNOS expressed in HEK293 cells assessed as inhibition A23187-induced nitric oxide production at 100 uM incubated for 24 hrs measured after 18 hrs of A23187 challenge by 2,3-diaminonaphthalene assay. Type of test: cell-based. An outline of the steps: as §2

Test [4] concerns the target T2, Nitric oxide synthase 1. Put plainly: Inhibition of human nNOS expressed in HEK293 cells assessed as inhibition ionomycin-induced nitric oxide production incubated for 24 hrs measured after 18 hrs of ionomycin challenge by 2,3-diaminonaphthalene assay. Type of test: cell-based. The procedure, abridged:
as §2

Test [5] has as its target T1, Nitric oxide synthase, inducible. Kind of test: Inhibition of human iNOS expressed in human HEK293 cells assessed as nitrite accumulation after 18 hrs by 2,3-diaminonapthalene assay. Format: cell-based. The procedure, abridged: as §1
The next test has as its target T4, Nitric oxide synthase 3 (Homo sapiens, UniProt P29474).
T4 sequence (P29474 whole entry): T3 sequence (whole entry)
Kind of test: Inhibition of human eNOS expressed in HEK293 cells assessed as inhibition A23187-induced nitric oxide production incubated for 24 hrs measured after 18 hrs of A23187 challenge by 2,3-diaminonaphthalene assay. Type of test: cell-based. The procedure, abridged:
as §2

Test [6] deals with T5, Nitric oxide synthase, inducible (Mus musculus) (UniProt P29477).
T5 sequence (whole entry): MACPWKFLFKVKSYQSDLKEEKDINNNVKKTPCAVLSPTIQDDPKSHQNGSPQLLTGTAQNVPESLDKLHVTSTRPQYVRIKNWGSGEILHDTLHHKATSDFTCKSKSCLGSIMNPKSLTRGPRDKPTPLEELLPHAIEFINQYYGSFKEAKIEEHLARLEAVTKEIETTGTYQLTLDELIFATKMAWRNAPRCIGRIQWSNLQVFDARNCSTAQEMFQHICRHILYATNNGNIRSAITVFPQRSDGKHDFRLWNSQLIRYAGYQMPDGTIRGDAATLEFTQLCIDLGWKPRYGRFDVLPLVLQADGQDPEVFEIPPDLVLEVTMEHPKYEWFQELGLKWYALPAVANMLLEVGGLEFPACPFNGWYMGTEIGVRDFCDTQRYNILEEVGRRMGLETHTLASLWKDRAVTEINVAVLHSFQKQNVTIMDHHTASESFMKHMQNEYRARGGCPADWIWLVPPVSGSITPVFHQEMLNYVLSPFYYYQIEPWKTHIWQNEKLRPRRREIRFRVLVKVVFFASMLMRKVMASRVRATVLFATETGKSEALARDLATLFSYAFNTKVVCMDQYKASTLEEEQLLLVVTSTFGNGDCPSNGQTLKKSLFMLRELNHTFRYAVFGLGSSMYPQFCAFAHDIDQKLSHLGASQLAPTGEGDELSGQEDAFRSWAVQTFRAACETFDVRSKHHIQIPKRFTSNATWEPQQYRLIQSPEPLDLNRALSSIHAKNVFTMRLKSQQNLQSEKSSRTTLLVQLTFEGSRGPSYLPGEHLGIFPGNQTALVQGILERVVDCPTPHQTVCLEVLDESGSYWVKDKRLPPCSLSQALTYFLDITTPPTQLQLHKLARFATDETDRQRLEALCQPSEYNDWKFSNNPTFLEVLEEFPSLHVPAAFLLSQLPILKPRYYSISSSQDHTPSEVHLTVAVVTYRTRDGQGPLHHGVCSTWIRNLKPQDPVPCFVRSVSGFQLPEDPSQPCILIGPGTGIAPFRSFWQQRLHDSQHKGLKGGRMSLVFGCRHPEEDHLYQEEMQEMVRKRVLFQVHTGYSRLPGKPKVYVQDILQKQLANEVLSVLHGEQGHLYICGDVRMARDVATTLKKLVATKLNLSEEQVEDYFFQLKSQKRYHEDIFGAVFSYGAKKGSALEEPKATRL
Kind of test: Inhibition of IFN-gamma/LPS-induced iNOS dimerization in mouse RAW264.7 cells by Western blot analysis. Format: cell-based. The procedure, abridged:
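RAW 264.7 cells seeded at 1.8 × 10⁶ cells/well and incubated 5 h. Then stimulated overnight with murine IFN-γ (100 U/mL final) and LPS (2 µg/mL final) plus 10 µM compound or vehicle (0.1% DMSO final). Lysates protein-normalized, run on 4–20% Tris–glycine gel under low-temperature SDS–PAGE in a cold room. Blotted with mouse anti-iNOS, read by infrared imaging.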

Test [7] addresses T1, Nitric oxide synthase, inducible. Put plainly: Inhibition of human iNOS.
Test [8] relates to Rattus norvegicus. Kind of test: Antiinflammatory activity in po dosed Lewis rat endotoxemia model assessed as inhibition of LPS-induced plasma nitrate accumulation after 6 hrs. Type of test: functional.
For test [9], the system named is Rattus norvegicus. Kind of test: Antiinflammatory activity in Lewis rat assessed as inhibition of carrageenan-induced edema at 3 to 30 mg/kg, po administered 15 mins before carrageenan challenge measured after 5 hrs. Type of test: functional, organism-based.
For test [10], the system named is Rattus norvegicus. Kind of test: Antiinflammatory activity in Lewis rat assessed as inhibition of carrageenan-induced thermal hyperalgesia at 3 to 30 mg/kg, po administered 15 mins before carrageenan challenge measured after 5 hrs. Type of test: functional, organism-based.
For test [11], the system named is Rattus norvegicus. Kind of test: Analgesic activity in po dosed Lewis rat post operative brennan model assessed as incison-induced paw weight bearing response after 30 to 120 mins. Type of test: functional, organism-based.

Activity calls are given as the source filed them. The calls are words filed in the database; no cut-off is given here.

The text below walks through data of ChEMBL document CHEMBL1909611, “Identification and SAR of selective inducible nitric oxide synthase (iNOS) dimerization inhibitors” (Bioorg Med Chem Lett, 2011).

T2 sequence (P29475 whole entry): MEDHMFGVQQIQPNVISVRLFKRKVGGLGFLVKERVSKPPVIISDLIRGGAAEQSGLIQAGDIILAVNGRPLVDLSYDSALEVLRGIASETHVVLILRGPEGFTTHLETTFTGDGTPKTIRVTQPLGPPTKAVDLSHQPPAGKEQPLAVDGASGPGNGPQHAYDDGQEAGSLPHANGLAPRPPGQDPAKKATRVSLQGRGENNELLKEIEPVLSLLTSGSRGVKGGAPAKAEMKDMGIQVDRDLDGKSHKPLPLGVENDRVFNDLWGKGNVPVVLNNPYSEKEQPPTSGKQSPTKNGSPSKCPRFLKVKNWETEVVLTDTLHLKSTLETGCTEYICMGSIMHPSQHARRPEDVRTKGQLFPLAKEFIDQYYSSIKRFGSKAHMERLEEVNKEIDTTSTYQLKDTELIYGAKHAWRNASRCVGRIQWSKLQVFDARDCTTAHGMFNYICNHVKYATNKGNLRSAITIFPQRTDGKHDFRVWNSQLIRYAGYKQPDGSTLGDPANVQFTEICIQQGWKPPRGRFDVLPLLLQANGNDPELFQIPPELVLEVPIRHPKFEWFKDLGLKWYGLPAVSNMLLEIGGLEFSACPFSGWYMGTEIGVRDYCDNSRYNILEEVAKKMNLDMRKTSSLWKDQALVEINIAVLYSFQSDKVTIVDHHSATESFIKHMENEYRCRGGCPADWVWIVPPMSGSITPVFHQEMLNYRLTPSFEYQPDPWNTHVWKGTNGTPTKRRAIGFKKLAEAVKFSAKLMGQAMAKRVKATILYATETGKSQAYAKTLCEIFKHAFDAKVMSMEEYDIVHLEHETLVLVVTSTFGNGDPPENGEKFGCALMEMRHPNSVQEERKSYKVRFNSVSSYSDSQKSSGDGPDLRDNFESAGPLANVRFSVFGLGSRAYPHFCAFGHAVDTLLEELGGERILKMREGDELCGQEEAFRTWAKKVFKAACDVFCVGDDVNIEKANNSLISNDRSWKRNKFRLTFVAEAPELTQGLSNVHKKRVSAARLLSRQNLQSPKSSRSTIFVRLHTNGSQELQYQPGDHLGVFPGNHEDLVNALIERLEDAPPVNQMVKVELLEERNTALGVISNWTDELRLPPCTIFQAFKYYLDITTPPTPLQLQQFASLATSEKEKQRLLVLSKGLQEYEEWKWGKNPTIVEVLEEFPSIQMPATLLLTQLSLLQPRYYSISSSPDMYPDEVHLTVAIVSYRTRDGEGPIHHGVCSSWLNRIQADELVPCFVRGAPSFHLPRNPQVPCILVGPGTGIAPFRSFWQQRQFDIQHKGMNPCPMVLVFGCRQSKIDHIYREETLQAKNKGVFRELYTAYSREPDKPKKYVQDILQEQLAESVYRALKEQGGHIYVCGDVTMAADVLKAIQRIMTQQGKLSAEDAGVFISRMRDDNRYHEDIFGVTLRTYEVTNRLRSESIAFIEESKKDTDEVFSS
T1 sequence (P35228 whole entry): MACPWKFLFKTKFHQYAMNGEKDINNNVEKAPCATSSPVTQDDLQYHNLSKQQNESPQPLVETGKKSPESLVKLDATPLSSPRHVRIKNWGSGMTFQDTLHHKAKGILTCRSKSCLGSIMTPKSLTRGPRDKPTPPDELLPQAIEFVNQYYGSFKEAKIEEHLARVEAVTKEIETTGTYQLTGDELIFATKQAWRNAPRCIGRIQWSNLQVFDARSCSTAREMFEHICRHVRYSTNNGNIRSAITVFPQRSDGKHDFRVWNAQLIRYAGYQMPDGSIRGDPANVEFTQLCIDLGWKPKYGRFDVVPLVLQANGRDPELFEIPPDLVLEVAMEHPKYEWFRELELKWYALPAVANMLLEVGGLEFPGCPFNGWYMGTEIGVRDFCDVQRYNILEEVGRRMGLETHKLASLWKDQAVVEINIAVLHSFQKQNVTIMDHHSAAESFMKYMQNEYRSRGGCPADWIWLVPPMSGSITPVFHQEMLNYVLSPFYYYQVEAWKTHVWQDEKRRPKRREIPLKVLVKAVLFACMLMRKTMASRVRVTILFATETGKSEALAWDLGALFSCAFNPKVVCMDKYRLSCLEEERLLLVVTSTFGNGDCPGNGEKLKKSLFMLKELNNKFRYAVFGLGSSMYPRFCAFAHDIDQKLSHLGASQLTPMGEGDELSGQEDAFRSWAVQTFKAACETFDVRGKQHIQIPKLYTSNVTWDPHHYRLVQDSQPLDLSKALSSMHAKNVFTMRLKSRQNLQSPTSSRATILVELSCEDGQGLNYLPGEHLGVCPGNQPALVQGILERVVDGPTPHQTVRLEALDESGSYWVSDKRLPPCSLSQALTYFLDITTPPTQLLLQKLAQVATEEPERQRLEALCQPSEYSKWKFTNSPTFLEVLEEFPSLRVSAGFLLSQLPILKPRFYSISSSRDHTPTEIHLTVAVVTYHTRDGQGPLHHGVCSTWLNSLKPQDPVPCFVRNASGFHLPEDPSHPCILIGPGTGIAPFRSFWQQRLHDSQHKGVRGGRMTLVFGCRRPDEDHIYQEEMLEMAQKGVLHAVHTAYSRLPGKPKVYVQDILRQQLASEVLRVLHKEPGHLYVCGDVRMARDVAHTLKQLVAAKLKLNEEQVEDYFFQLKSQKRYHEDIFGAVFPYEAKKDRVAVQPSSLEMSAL

Turning to `CN(CCCNCc1ccncc1)c1nc(-n2ccnc2)ns1`, the inhibition (in test [1]; on Nitric oxide synthase 1 [2]; in [3]) was under 50% throughout. Also, the EC50 (at Nitric oxide synthase 1 [4]; in test [5]; at Nitric oxide synthase 3) was over 100 µM in each case.
On to `CN(CCCNCc1ccc(F)c(F)c1)c1nc(-n2ccnc2)ns1`, for which the inhibition (in [1]; at Nitric oxide synthase 1 [2]; in test [3]) was under 50% each time. Besides, the EC50 (on Nitric oxide synthase 1 [4]; in [5]; at Nitric oxide synthase 3) was over 100 µM in each case.
Take `Cc1cc(N(C)CCCNCc2ccc3c(c2)OCO3)nc(-n2ccnc2)n1`: the inhibition result in test [6] was “Active”. This compound gave an IC50 in [7] of 0.01 µM.
Take `CN(CCCNCc1ccc2[nH]ccc2c1)c1nc(-n2ccnc2)ns1`: the inhibition (in test [1]; at Nitric oxide synthase 1 [2]; in test [3]) was under 50% each time. Moreover, the EC50 (at Nitric oxide synthase 1 [4]; in test [5]; on Nitric oxide synthase 3) was over 100 µM throughout.
Take `CN(CCCNCc1ccc2c(c1)OCO2)c1nc(-n2ccnc2)ns1` [KD7040]: the inhibition result in [6] is “Active”. The IC50 in test [7] was found to be 0.007 µM. Also, the EC50 on Nitric oxide synthase 1 [4] is 17.3 µM; in test [5], 0.008 µM; at Nitric oxide synthase 3, over 100 µM.
Turning to `O=C(O)CN(CCCNCc1ccc2c(c1)OCO2)c1nc(-n2ccnc2)ns1`, the inhibition (in test [1]; on Nitric oxide synthase 1 [2]; in test [3]) was under 50% throughout. For the same compound, the EC50 (at Nitric oxide synthase 1 [4]; in test [5]; on Nitric oxide synthase 3) was over 100 µM in each case.
Consider `CN(CCCNCc1ccccc1)c1nc(-n2ccnc2)ns1`, for which the inhibition (in test [1]; on Nitric oxide synthase 1 [2]; in test [3]) was under 50% throughout. In addition, the inhibition result in [6] was “Active”. The half-inhibitory concentration (IC50) in [7] was over 100 µM. For the same compound, the EC50 (on Nitric oxide synthase 1 [4]; in test [5]; on Nitric oxide synthase 3) was over 100 µM throughout.
With `Cc1cc(CNC(=O)CNCc2ccc3c(c2)OCO3)nc(-n2ccnc2)n1`, the inhibition (on Nitric oxide synthase 1 [2]; in test [3]) was under 50% in each case. For the same compound, the results for the EC50 (at Nitric oxide synthase 1 [4]; in test [5]; at Nitric oxide synthase 3) were over 100 µM, 0.293 µM and over 100 µM, respectively.
Regarding `Cc1cc(N(C)CCCNCc2ccc3c(c2)OCO3)nc(-n2cccc2)n1`, the inhibition result in test [6] was “inactive”. The compound also had an IC50 in test [7] of over 100 µM.
Take `Cc1cc(CCCCNCc2ccc3c(c2)OCO3)nc(-n2ccnc2)n1`: the inhibition (on Nitric oxide synthase 1 [2]; in test [3]) was under 50% in each case. For the same compound, the figures for the EC50 (at Nitric oxide synthase 1 [4]; in test [5]; at Nitric oxide synthase 3) were over 100 µM, 0.02 µM and over 100 µM, respectively.
In the case of `Cc1cc(C(=O)NCCN(C)Cc2ccc3c(c2)OCO3)nc(-n2ccnc2)n1`, the inhibition (in test [1]; at Nitric oxide synthase 1 [2]; in test [3]) was under 50% throughout. In addition, the EC50 (on Nitric oxide synthase 1 [4]; in [5]; at Nitric oxide synthase 3) was over 100 µM throughout.
Take `Cc1cc(C(C)(C)NCCNCc2ccc3c(c2)OCO3)nc(-n2ccnc2)n1`: the inhibition (at Nitric oxide synthase 1 [2]; in [3]) was under 50% each time. Further, the ED50 in the test with Rattus norvegicus [8] was 9.3 mg/kg. The inhibition result with Rattus norvegicus [9] and in the test on Rattus norvegicus [10] was “Active” each time. Besides, in the test on Rattus norvegicus [11], the outcome was Active. In addition, the results for the EC50 (at Nitric oxide synthase 1 [4]; in [5]; on Nitric oxide synthase 3) were over 100 µM, 2.3 µM and over 100 µM, respectively.
